For one compound, AUC(0-inf) and Tmax results are on record in ChEMBL document CHEMBL4406794, “N-(7-Cyano-6-(4-fluoro-3-(2-(3-(trifluoromethyl)phenyl)acetamido)phenoxy)benzo[d]thiazol-2-yl)cyclopropanecarboxamide (TAK-632) Analogues as Novel Necroptosis Inhibitors by Targeting Receptor-Interacting Protein Kinase 3 (RIPK3): Synthesis, Structure-Activity Relationships, and in Vivo Efficacy” (J Med Chem, 2019).

Data set [1] is described as follows: AUC (0 to infinity) in Sprague-Dawley rat at 5 mg/kg, po by LC-tandem mass spectrometry analysis. The format is ADME, organism-based. Also noted: dose 5 mg/kg, time infinity, route oral. The note with it: in vivo. The procedure, abridged:
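Male Sprague-Dawley rats dosed once i.v. at 1 mg/kg or intragastrically at 5 mg/kg. Compound dissolved in 5% DMSO, 10% Tween 80, 75% physiological saline at 0.2 and 1 mg/mL. Blood taken at several time points, plasma spun at 4 °C, stored at -80 °C, assayed by LC/MS/MS. Parameters from individual animals by noncompartmental analysis.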

Data set [2] in a line: Tmax in Sprague-Dawley rat at 5 mg/kg, po by LC-tandem mass spectrometry analysis. The format is ADME, organism-based. The note with it: in vivo. The method in brief: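 Male Sprague-Dawley rats received compound iv (1 mg/kg) or intragastrically (5 mg/kg). The vehicle was 5% DMSO, 10% Tween 80 and 75% saline, at 0.2 or 1 mg/mL. Blood was sampled at several time points and centrifuged at 4 °C. Plasma was stored at -80 °C and analysed by LC/MS/MS. Parameters were derived by noncompartmental analysis of individual animal data.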

Take `O=C(Nc1cccc(Br)c1)Nc1cc(Oc2ccc3nc(NC(=O)C4CC4)sc3c2)ccc1F`: the AUC(0-inf) in data set [1] was 9320 ng·h/mL. Also, in data set [2], the Tmax was determined as 8.67 h.

What is called AUC(0-inf) is the area under the concentration-time curve extrapolated to infinity. As a reminder, the Tmax is the time at which the peak concentration occurs.
